What was measured:
Hepatitis B virus [1] = assay: Antiviral activity against Hepatitis B virus infected in human HepG2(2.2.15) cells assessed as inhibition of viral e antigen secretion by ELISA; assay type: functional, organism-based
Method in brief: (§1)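 HepG 2.2.15 cells in RPMI-1640 with 10% fetal calf serum at 37 °C, 5% CO2. Compounds dissolved in DMSO, culture DMSO below 2.5 μL/mL. Secreted HBeAg and HBsAg measured by ELISA. IC50 values are means of at least two experiments.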

Hepatitis B virus [2] = assay: Antiviral activity against Hepatitis B virus infected in human HepG2(2.2.15) cells assessed as inhibition of viral surface antigen secretion by ELISA; assay type: functional, organism-based; method in brief: as §1
Hepatitis B virus [3] = assay: Antiviral activity against Hepatitis B virus infected in human HepG2(2.2.15) cells assessed as inhibition of viral DNA replication by PCR analysis; assay type: functional, organism-based
Method in brief: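 HepG 2.2.15 cells grown in RPMI-1640 with 10% fetal calf serum, […] and penicillin/streptomycin at 37 °C, 5% CO2. Compounds added in DMSO, kept below 2.5 μL/mL. HBV DNA quantified by SYBR Green real-time PCR with HBV-specific primers spanning 541–591 bp. IC50 values are means of at least two experiments.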

[4] = Cytotoxicity against human HepG2(2.2.15) cells by modified-MTT assay; assay type: cell-based
Method in brief: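 HepG 2.2.15 cells in RPMI-1640 with 10% fetal calf serum at 37 °C, 5% CO2. Compounds in DMSO, final DMSO below 2.5 μL/mL. Viability read by modified MTT method. CC50 is the mean of at least two experiments.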

[5] = Selectivity index, ratio of CC50 for human HepG2(2.2.15) cells to IC50 for Hepatitis B virus infected in human HepG2(2.2.15) cells assessed as inhibition of viral surface antigen secretion; assay type: functional
Method in brief: (§2)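 SI calculated as CC50 (MTT, HepG 2.2.15) divided by IC50 for the named read-out (HBV DNA by real-time PCR, or HBeAg or HBsAg secretion by ELISA), in the same cell line.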

[6] = Selectivity index, ratio of CC50 for human HepG2(2.2.15) cells to IC50 for Hepatitis B virus infected in human HepG2(2.2.15) cells assessed as inhibition of viral DNA replication; assay type: functional; method in brief: as §2
[7] = Selectivity index, ratio of CC50 for human HepG2(2.2.15) cells to IC50 for Hepatitis B virus infected in human HepG2(2.2.15) cells assessed as inhibition of viral e antigen secretion; assay type: functional; method in brief: as §2

SMILES | IC50 (Hepatitis B virus [1]) [µM] | IC50 (Hepatitis B virus [2]) [µM] | IC50 (Hepatitis B virus [3]) [µM] | CC50 [4] [µM] | Ratio CC50/IC50 [5] | Ratio CC50/IC50 [6] | Ratio CC50/IC50 [7]
COc1cccc(/C=C/C(=O)O[C@H]2CC[C@@]3(C)C(=CC[C@]4(O)[C@@H]3C[C@@H](OC(=O)/C=C(\C)C(C)C)[C@@]3(C)[C@]4(O)CC[C@@]3(OC(=O)/C=C/c3cccc(OC)c3)C(C)=O)C2)c1 | > 1370 | > 1370 | > 342 | > 1370 |  |  | 
COc1ccc(/C=C/C(=O)O[C@H]2CC[C@@]3(C)C(=CC[C@]4(O)[C@@H]3C[C@@H](OC(=O)/C=C(\C)C(C)C)[C@@]3(C)[C@]4(O)CC[C@@]3(O)C(C)=O)C2)cc1 | 569 | 108 | 10.9 | > 1380 | >12.9 | >127.1 | >2.4
CC(=O)[C@]1(O)CC[C@@]2(O)[C@]1(C)[C@H](OC(=O)/C=C(\C)C(C)C)C[C@@H]1[C@@]3(C)CC[C@H](OC(=O)/C=C/c4ccccc4C)CC3=CC[C@]12O | 230 | 81.1 | 7.2 | 1370 | 16.9 | 190.4 | 6
CC(=O)[C@]1(O)CC[C@@]2(O)[C@]1(C)[C@H](OC(=O)/C=C(\C)C(C)C)C[C@@H]1[C@@]3(C)CC[C@H](OC(=O)/C=C/c4cccc(Cl)c4)CC3=CC[C@]12O | 359 | 18.8 | 12.7 | > 1320 | >70.1 | >103.6 | >3.7
COc1ccc(/C=C/C(=O)O[C@H]2CC[C@@]3(C)C(=CC[C@]4(O)[C@@H]3C[C@@H](OC(=O)/C=C(\C)C(C)C)[C@@]3(C)[C@]4(O)CC[C@@]3(O)C(C)=O)C2)c(OC)c1OC | 28 | 12.4 | 21.1 | > 1550 | >125 | >73.5 | >55.3
COc1ccc(/C=C/C(=O)O[C@H]2CC[C@@]3(C)C(=CC[C@]4(O)[C@@H]3C[C@@H](OC(=O)/C=C(\C)C(C)C)[C@@]3(C)[C@]4(O)CC[C@@]3(O)C(C)=O)C2)cc1OC | 85.2 | 22.1 | 11.8 | > 1600 | >72.7 | >135.6 | >18.8
CC(=O)[C@]1(O)CC[C@@]2(O)[C@]1(C)[C@H](OC(=O)/C=C(\C)C(C)C)C[C@@H]1[C@@]3(C)CC[C@H](OC(=O)/C=C/c4cc(C(F)(F)F)cc(C(F)(F)F)c4)CC3=CC[C@]12O | 612 | 433 | > 321 | > 1280 | >3 |  | >2.1
CC(=O)[C@]1(O)CC[C@@]2(O)[C@]1(C)[C@H](OC(=O)/C=C(\C)C(C)C)C[C@@H]1[C@@]3(C)CC[C@H](OC(=O)/C=C/c4cccc(OC(F)(F)F)c4)CC3=CC[C@]12O | > 584 | 236 | 5.71 | 584 | 2.5 | 102.3 | 
CC(=O)[C@]1(O)CC[C@@]2(O)[C@]1(C)[C@H](OC(=O)/C=C(\C)C(C)C)C[C@@H]1[C@@]3(C)CC[C@H](OC(=O)/C=C/c4cccc(F)c4F)CC3=CC[C@]12O | 16.4 | 13.2 | 2.86 | 118 | 9 | >41.2 | 7.2
COc1cccc(/C=C/C(=O)O[C@H]2CC[C@@]3(C)C(=CC[C@]4(O)[C@@H]3C[C@@H](OC(=O)/C=C(\C)C(C)C)[C@@]3(C)[C@]4(O)CC[C@@]3(O)C(C)=O)C2)c1 | 24.9 | 10.5 | 4.46 | > 1080 | >102 | >241.2 | >43.3
C[C@H](Cn1cnc2c(N)ncnc21)OCP(=O)(O)O [TENOFOVIR ANHYDROUS] | 1160 |  | 0.68 | > 1740 | >1.2 | >2560.2 | >1.5
CC(=O)[C@]1(O)CC[C@@]2(O)[C@]1(C)[C@H](OC(=O)/C=C(\C)C(C)C)C[C@@H]1[C@@]3(C)CC[C@H](OC(=O)/C=C/c4ccccc4[N+](=O)[O-])CC3=CC[C@]12O | 52.7 | 37 | 21.7 | > 1550 | >41.9 | >71.4 | >29.4
COc1ccc(/C=C/C(=O)O[C@H]2CC[C@@]3(C)C(=CC[C@]4(O)[C@@H]3C[C@@H](OC(=O)/C=C(\C)C(C)C)[C@@]3(C)[C@]4(O)CC[C@@]3(OC(=O)/C=C/c3ccc(OC)c(OC)c3)C(C)=O)C2)cc1OC | 632 | 528 | > 307 | > 1210 | >2.3 |  | >1.9
CC(=O)[C@]1(O)CC[C@@]2(O)[C@]1(C)[C@H](OC(=O)/C=C(\C)C(C)C)C[C@@H]1[C@@]3(C)CC[C@H](OC(=O)/C=C/c4ccc(Cl)cc4)CC3=CC[C@]12O | > 701 | 119 | 16.3 | 701 | 5.9 | 43.1 | 
CC(=O)[C@]1(O)CC[C@@]2(O)[C@]1(C)[C@H](OC(=O)/C=C(\C)C(C)C)C[C@@H]1[C@@]3(C)CC[C@H](OC(=O)/C=C/c4cc(F)cc(F)c4)CC3=CC[C@]12O | 90.7 | 20.3 | 18.6 | > 1340 | >66 | >72 | >14.8
CC(=O)[C@]1(OC(=O)/C=C/c2ccccc2[N+](=O)[O-])CC[C@@]2(O)[C@]1(C)[C@H](OC(=O)/C=C(\C)C(C)C)C[C@@H]1[C@@]3(C)CC[C@H](OC(=O)/C=C/c4ccccc4[N+](=O)[O-])CC3=CC[C@]12O | 522 | 116 | > 434 | > 1740 | >15 |  | >3.3
CC(=O)[C@]1(O)CC[C@@]2(O)[C@]1(C)[C@H](OC(=O)/C=C(\C)C(C)C)C[C@@H]1[C@@]3(C)CC[C@H](OC(=O)/C=C/c4c(F)c(F)c(F)c(F)c4F)CC3=CC[C@]12O | 353 | 26.3 | 9.9 | < 8.22 |  |  | 
CC(=O)[C@]1(O)CC[C@@]2(O)[C@]1(C)[C@H](OC(=O)/C=C(\C)C(C)C)C[C@@H]1[C@@]3(C)CC[C@H](OC(=O)/C=C/c4ccc(C)cc4)CC3=CC[C@]12O | > 550 | 108 | 12 | 550 | 5.1 | 46 | 
CC(=O)[C@]1(O)CC[C@@]2(O)[C@]1(C)[C@H](OC(=O)/C=C(\C)C(C)C)C[C@@H]1[C@@]3(C)CC[C@H](OC(=O)/C=C/c4cccc(C(F)(F)F)c4)CC3=CC[C@]12O | > 1190 | 112 | 14.9 | 718 | 6.4 | 48.3 | 
CC(=O)[C@]1(OC(=O)/C=C/c2ccc(Cl)cc2)CC[C@@]2(O)[C@]1(C)[C@H](OC(=O)/C=C(\C)C(C)C)C[C@@H]1[C@@]3(C)CC[C@H](OC(=O)/C=C/c4ccc(Cl)cc4)CC3=CC[C@]12O | > 290 | > 290 | > 290 | > 1160 |  |  | 
CC(=O)[C@]1(O)CC[C@@]2(O)[C@]1(C)[C@H](OC(=O)/C=C(\C)C(C)C)C[C@@H]1[C@@]3(C)CC[C@H](OC(=O)/C=C/c4ccc(O)c(O)c4)CC3=CC[C@]12O | > 567 | 16.1 | 9.1 | 8.49 |  |  | 
CC(=O)[C@]1(O)CC[C@@]2(O)[C@]1(C)[C@H](OC(=O)/C=C(\C)C(C)C)C[C@@H]1[C@@]3(C)CC[C@H](O)CC3=CC[C@]12O [CAUDATIN] | > 183 |  |  |  | 1.7 | 6 | <1.3
CC(=O)Oc1ccc(/C=C/C(=O)O[C@H]2CC[C@@]3(C)C(=CC[C@]4(O)[C@@H]3C[C@@H](OC(=O)/C=C(\C)C(C)C)[C@@]3(C)[C@]4(O)CC[C@@]3(O)C(C)=O)C2)cc1 | 231 | < 6.96 | 3.42 | < 6.96 |  | <2 | 
COc1cc(/C=C/C(=O)O[C@H]2CC[C@@]3(C)C(=CC[C@]4(O)[C@@H]3C[C@@H](OC(=O)/C=C(\C)C(C)C)[C@@]3(C)[C@]4(O)CC[C@@]3(O)C(C)=O)C2)ccc1OC(C)=O | 653 | < 9.97 | 4.39 | < 9.97 |  | <2.3 | 

From ChEMBL document CHEMBL2046311, “Design, synthesis, and molecular hybrids of caudatin and cinnamic acids as novel anti-hepatitis B virus agents” (Eur J Med Chem, 2012)
